Each structure is given as a SMILES string. The source made the active and inactive calls. The calls are words filed in the database; no cut-off is given here.

Test [1] deals with T1, D(2) dopamine receptor (Homo sapiens, UniProt P14416). The experiment in a line: Agonist activity at human dopamine D2L receptor expressed in F1pIn CHO cells assessed as induction of ERK1/2 phosphorylation by time-course assay. In kind it is cell-based.
Test [2] has as its target Muscarinic acetylcholine receptor M1 (Homo sapiens) (UniProt P11229). Put plainly: Agonist activity at human mAChR1 receptor expressed in F1pIn CHO cells assessed as induction of intracellular calcium mobilization. (Calcium flux is commonly read through the fluorescence of an indicator in the cells.)
Test [3] concerns the target T1, D(2) dopamine receptor. Put plainly: Agonist activity at human dopamine D2L receptor expressed in F1pIn CHO cells assessed as […] forskolin-mediated cAMP accumulation incubated for 30 mins by AlphaScreen assay relative to ropinirole. The format is functional, cell-based. The gist of the method:
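D2L-FlpIn CHO cells, cAMP signalling. Emax is given as a percentage of the maximal response to ropinirole. Mean of four to six experiments, each run in duplicate.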

Test [4] deals with T1, D(2) dopamine receptor. Put plainly: Displacement of [3H]-raclopride from human dopamine D2L receptor expressed in F1pIn CHO cells after 60 mins by scintillation counting analysis. The format is cell-based. The gist of the method:
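Binding in whole D2L-FlpIn CHO cells with [3H]raclopride as radioligand. Mean of three to four experiments, each run in duplicate.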

The target in test [5] is T1, D(2) dopamine receptor. Put plainly: Agonist activity at human dopamine D2L receptor expressed in F1pIn CHO cells assessed as induction of ERK1/2 phosphorylation incubated for 5 mins by AlphaScreen assay. In kind it is cell-based. In a few lines: (§1)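 D2L-FlpIn CHO cells. Agonist concentration–response curves were measured for cAMP signalling and for ERK1/2 phosphorylation. Mean of four to six experiments, each run in duplicate.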
A general note: Alpha assays give light when donor and acceptor beads are brought close together.

In test [6] the target is T2, 5-hydroxytryptamine receptor 2A (Homo sapiens, UniProt P28223). The experiment in a line: Displacement of [3H]ketanserin from human 5-HT2A receptor expressed in F1pIn CHO cell membranes after 1 hr by scintillation counting method. In a few lines: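 Binding in 5-HT2A-FlpIn CHO cell membranes with [3H]ketanserin as radioligand. Mean of three to four experiments, each run in duplicate.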
Background: Loss of bound radioactivity is the signal in a displacement assay; it reports binding, not function.

Test [7] has as its target T2, 5-hydroxytryptamine receptor 2A. The experiment in a line: Antagonist activity at human 5-HT2A receptor expressed in F1pIn CHO cells assessed as inhibition of serotonin-induced myo-inositol 1 phosphate accumulation after 1 hr by HTRF assay. In kind it is functional, cell-based. The gist of the method:
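Functional affinity (KB) from interaction studies against varying serotonin concentrations in an IP1 accumulation assay in 5-HT2A-FlpIn CHO cells. Mean of three to four experiments, each run in duplicate.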

Test [8] has as its target T1, D(2) dopamine receptor. Put plainly: Agonist activity at human dopamine D2L receptor expressed in F1pIn CHO cells assessed as induction of ERK1/2 phosphorylation incubated for 5 mins by AlphaScreen assay relative to FBS. In kind it is cell-based. In a few lines:
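D2L-FlpIn CHO cells, pERK1/2 assay. Emax is given as a percentage of the maximal response to FBS. Mean of four to six experiments, each run in duplicate.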

Test [9] concerns the target Muscarinic acetylcholine receptor M1 (Homo sapiens) (UniProt P11229). The experiment in a line: Agonist activity at human mAChR1 receptor expressed in F1pIn CHO cells assessed as induction of intracellular calcium mobilization relative to acetylcholine.
The target in test [10] is T1, D(2) dopamine receptor. The experiment in a line: Agonist activity at human dopamine D2L receptor expressed in F1pIn CHO cells assessed as […] forskolin-mediated cAMP accumulation incubated for 30 mins by AlphaScreen assay. In kind it is functional, cell-based. The gist of the method: as §1
Test [11] addresses T1, D(2) dopamine receptor. Put plainly: Antagonist activity at human dopamine D2L receptor expressed in F1pIn CHO cells assessed as inhibition of ERK1/2 phosphorylation incubated for 5 mins by AlphaScreen assay. The format is cell-based. In a few lines: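 Functional affinity (KB) from interaction studies against varying dopamine concentrations, read out as pERK1/2 levels in D2L-FlpIn CHO cells. Data fitted by Gaddum–Schild analysis. Mean of three to four experiments, each run in duplicate.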

The target of test [12] is T1, D(2) dopamine receptor. The experiment in a line: Antagonist activity at human dopamine D2L receptor expressed in F1pIn CHO cells assessed as inhibition of ERK1/2 phosphorylation by time-course assay. The format is cell-based.

T1 sequence (P14416 whole entry): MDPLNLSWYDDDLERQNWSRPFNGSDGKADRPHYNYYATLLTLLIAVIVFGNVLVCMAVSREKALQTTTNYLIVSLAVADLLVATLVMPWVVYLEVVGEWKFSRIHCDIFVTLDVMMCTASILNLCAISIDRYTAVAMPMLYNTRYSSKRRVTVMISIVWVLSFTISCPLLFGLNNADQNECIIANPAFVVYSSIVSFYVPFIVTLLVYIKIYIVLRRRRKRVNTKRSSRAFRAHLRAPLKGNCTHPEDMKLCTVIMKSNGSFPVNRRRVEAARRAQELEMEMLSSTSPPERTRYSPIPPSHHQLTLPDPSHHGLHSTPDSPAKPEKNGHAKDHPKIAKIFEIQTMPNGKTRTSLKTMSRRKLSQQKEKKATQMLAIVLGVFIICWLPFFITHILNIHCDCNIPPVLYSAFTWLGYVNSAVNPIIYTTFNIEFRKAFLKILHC
Sequence of Muscarinic acetylcholine receptor M1 (Homo sapiens) (P11229 whole entry, looked up): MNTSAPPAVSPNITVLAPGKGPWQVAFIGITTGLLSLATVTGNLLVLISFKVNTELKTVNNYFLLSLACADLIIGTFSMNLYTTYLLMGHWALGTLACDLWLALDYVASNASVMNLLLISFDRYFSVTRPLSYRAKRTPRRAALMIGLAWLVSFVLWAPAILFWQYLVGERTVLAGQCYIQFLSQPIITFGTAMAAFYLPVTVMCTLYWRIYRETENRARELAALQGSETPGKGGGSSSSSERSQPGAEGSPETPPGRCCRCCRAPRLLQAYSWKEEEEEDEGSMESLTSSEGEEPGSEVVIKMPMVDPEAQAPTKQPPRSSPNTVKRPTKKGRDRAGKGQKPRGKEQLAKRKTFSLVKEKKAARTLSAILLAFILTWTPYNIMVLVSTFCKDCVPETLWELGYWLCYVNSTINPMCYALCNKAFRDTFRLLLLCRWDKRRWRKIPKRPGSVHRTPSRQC
T2 sequence (P28223 whole entry): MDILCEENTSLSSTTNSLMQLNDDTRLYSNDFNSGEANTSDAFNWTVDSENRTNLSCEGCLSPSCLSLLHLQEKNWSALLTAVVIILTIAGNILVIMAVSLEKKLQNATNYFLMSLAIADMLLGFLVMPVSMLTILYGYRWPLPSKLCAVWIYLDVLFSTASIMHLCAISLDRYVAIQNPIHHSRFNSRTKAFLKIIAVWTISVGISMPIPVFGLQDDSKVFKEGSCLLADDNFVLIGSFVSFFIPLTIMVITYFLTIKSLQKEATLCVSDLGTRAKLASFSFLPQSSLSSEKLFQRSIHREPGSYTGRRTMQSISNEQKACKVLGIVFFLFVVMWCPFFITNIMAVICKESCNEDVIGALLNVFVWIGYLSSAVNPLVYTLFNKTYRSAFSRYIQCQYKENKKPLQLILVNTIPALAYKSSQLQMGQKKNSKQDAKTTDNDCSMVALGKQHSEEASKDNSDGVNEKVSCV

Consider `O=C1COc2ccccc2N1CCCN1CCN(c2cccc3[nH]c(=O)oc23)CC1`, for which, in [1], the outcome was Active. Also, in test [2], the pEC50 entry was “inactive”. Besides, the Emax was 97% in test [3] and 26% in test [8]. Moreover, the figures for the Ki in [4] and in [6] were 1.7 nM and 568 nM, respectively. Further, the EC50 amounted to 0.64 nM in test [5] and 0.096 nM in [10]. Moreover, the antagonist dissociation constant (Kb) in test [7] amounted to 1140 nM. In [7], the pKb is 5.94. In addition, in test [9], the Emax result was “inactive”.
For `O=C1COc2ccccc2N1CCCN1CCN(c2cccc(Cl)c2Cl)CC1`, the pEC50 result in [2] is “inactive”. Besides, the figures for the Ki in test [4] and in test [6] were 273 nM and 75.8 nM, respectively. Also, the antagonist dissociation constant (Kb) amounted to 99 nM in test [11] and 1860 nM in test [7]. Also, the pKb amounted to 7 in test [11] and 5.73 in test [7]. Further, the Emax result in test [9] was “inactive”. For the same molecule, in [12], the inhibition entry was “Active”.
As to `O=C1COc2ccccc2N1CCCN1CCN(c2nsc3ccccc23)CC1`, the figures for the Ki in test [4] and in test [6] were 17.7 nM and 5.8 nM, respectively. Also, the Kb in test [11] was determined as 7 nM; in test [7], 235 nM. In addition, the values for the pKb in [11] and in test [7] were 8.16 and 6.63, respectively. Also, the inhibition entry in [12] is “Active”.
Consider `COc1ccccc1N1CCN(CCCN2C(=O)COc3ccccc32)CC1`, for which the pEC50 result in test [2] is “inactive”. For the same molecule, the Ki in [4] was determined as 42.7 nM; in [6], 275 nM. Moreover, the values for the Kb in test [11] and in test [7] were 7.8 nM and 578 nM, respectively. Further, the pKb in test [11] was 8.11; in [7] it was 6.24. Also, the Emax entry in [9] was “inactive”. In addition, the inhibition result in test [12] is “Active”.
Take `O=C(Cc1ccccc1)NC1CCN(CCCN2C(=O)COc3ccccc32)CC1`: the Ki in test [4] was 834 nM; in test [6], 1040 nM. In addition, the Kb was 2090 nM in test [11] and 1570 nM in [7]. In addition, the pKb in [11] was found to be 5.68; in test [7], 5.8. Further, in [9], the Emax is 101%.
As for `O=C1COc2ccccc2N1CCCN1CCC(c2noc3cc(F)ccc23)CC1`, the pEC50 result in test [2] is “inactive”. Further, the values for the Ki in test [4] and in test [6] were 3.2 nM and 2.7 nM, respectively. In addition, the Kb in test [11] was 1.2 nM; in [7] it was 21.2 nM. For the same molecule, the pKb in test [11] was determined as 8.91; in [7] it was 7.67. For the same molecule, the Emax result in test [9] was “inactive”. The inhibition result in test [12] is “Active”.

What is called Emax is the greatest response seen or fitted, relative to the assay's reference. As a reminder, the Ki is the dissociation constant of the complex between target and ligand, obtained from inhibition or displacement. One may read the EC50 as the concentration at which the effect is half-maximal. The term Kb denotes the equilibrium dissociation constant of an antagonist, usually derived from a functional assay. Broadly, the pKb is −log10 of the Kb, conventionally taken in molar units.

(Values after ChEMBL document CHEMBL4000143, “Proof of concept study for designed multiple ligands targeting the dopamine D2, serotonin 5-HT2A, and muscarinic M1 acetylcholine receptors” (J Med Chem, 2015).)
